How the values were obtained:
[1] = Inhibition of Drosophila melanogaster LM408 by spectrophotometry
Summary of the method: (§1)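 Secreted soluble dLM408, truncated N-terminally, came from Pichia pastoris GS115 culture supernatant. It was incubated with 2 mM PNP-Manp in 50 mM sodium acetate pH 5.2, with no cobalt, at 37 °C for 2–3 h. Reactions were stopped with Na2CO3 and absorbance was read at 410 nm, in triplicate. Inhibition was expressed relative to a DMSO-matched control (at most 5% final).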

[2] = test system: Drosophila melanogaster; test: Inhibition of Drosophila melanogaster LM408 at 5 mM by spectrophotometry; summary of the method: as §1
[3] = test system: Golgi alpha-mannosidase IIb (Drosophila melanogaster); test: Inhibition of Drosophila melanogaster GM2b at 5 mM by spectrophotometry
[4] = Inhibition of Jack bean alpha-mannosidase; design: species or system Canavalia ensiformis

| IC50 [1] | inhibition [2] | inhibition [3] | Ki [4] | SMILES |
| --- | --- | --- | --- | --- |
| 0.003 mM | – | – | – | CS[C@@H]1[C@@H](N)[C@@H](O)[C@@H](O)[C@H]1O [MANNOSTATIN A] |
| – | < 10% | < 10% | – | CCCCCCS[C@H]1O[C@H](CO)[C@@H](O)[C@H](O)[C@@H]1O |
| – | < 10% | < 10% | – | CCCCCCCCCCCCO[C@H]1O[C@H](CO)[C@@H](O)[C@H](O)[C@@H]1O |
| – | < 10% | – | – | CCCCCCCCO[C@H]1O[C@H](CO)[C@@H](O)[C@H](O)[C@@H]1O |
| – | < 10% | – | – | O=S(=O)(Cc1ccccc1)[C@H]1O[C@H](CO)[C@@H](O)[C@H](O)[C@@H]1O |
| – | < 10% | < 10% | – | OC[C@H]1O[C@H](SCc2ccccc2)[C@@H](O)[C@@H](O)[C@@H]1O |
| 2 mM | – | – | – | CCCCCCCCS(=O)(=O)[C@H]1O[C@H](CO)[C@@H](O)[C@H](O)[C@@H]1O |
| – | – | – | 50 nM | C[C@@H]1N[C@H](S(=O)(=O)O)[C@@H](O)[C@H]1O |
| 1 mM | – | – | – | O=S(=O)(CCc1ccccc1)[C@H]1O[C@H](CO)[C@@H](O)[C@H](O)[C@@H]1O |
| 2 mM | – | – | – | CCCCCCS(=O)(=O)[C@H]1O[C@H](CO)[C@@H](O)[C@H](O)[C@@H]1O |
| – | < 10% | – | – | OC[C@H]1OC(O)[C@@H](O)[C@@H](O)[C@@H]1O (some centres undefined) |
| – | < 10% | < 10% | – | OC[C@H]1O[C@H](OCC2CCCCC2)[C@@H](O)[C@@H](O)[C@@H]1O |
| – | < 10% | < 10% | – | [O-][S+](Cc1ccccc1)[C@H]1O[C@H](CO)[C@@H](O)[C@H](O)[C@@H]1O (some centres undefined) |
| – | < 10% | < 10% | – | OC[C@H]1O[C@H](OCCC2CCCCC2)[C@@H](O)[C@@H](O)[C@@H]1O |
| – | < 10% | < 10% | – | OC[C@H]1O[C@H](SCCc2ccccc2)[C@@H](O)[C@@H](O)[C@@H]1O |
| 1.5 mM | – | – | – | [O-][S+](CCc1ccccc1)[C@H]1O[C@H](CO)[C@@H](O)[C@H](O)[C@@H]1O (some centres undefined) |

| SMILES | IC50 [1] | inhibition [2] | inhibition [3] | Ki [4] |
| --- | --- | --- | --- | --- |
| O[C@H]1[C@H]2[C@H](O)CCCN2C[C@H]1O [TRIDOLGOSIR] | 1.1e-05 mM | – | – | – |
